From PubChem BioAssay
T cruzi inh = T. cruzi replication inhibition | T. cruzi beta-gal in NIH3T3, luminescence, 90 h | inhibition, % (no concentration beside the values) | 300,000 compounds, 1.4% hits | AID 1885;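 active = mean inhibition across valid replicates above about 55%, limit read from the data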;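 also: signal also drops with host cell toxicity which is not excluded here; higher percent means less beta-gal luminescence so fewer parasites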
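System: mouse NIH/3T3 fibroblasts infected with β-gal-expressing T. cruzi Tulahuen C4 / Input: NIH/3T3 cells, 5,000 per well / Buffer or medium: Low-serum DMEM with 2% FBS / Probe or stimulus: 5000 reporter trypomastigotes per well / Schedule: ≥90 h infection period, 3 h prior cell attachment / Measured by: GalScreen luminescence, 60 min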
CSC inhib = cancer stem cell inhibition; cancer stem cell-like cells viability, luminescence; inhibition, % at 7.5 µM; 300,000 compounds, 1.1% hits; AID 2717; in the data active = inhibition above about 75%; tested in HMLE shEcad cells
Beta apoptosis = beta cell apoptosis inhibition; 300,000 compounds, 0.8% hits; INS-1E cytokine-induced death, ATP luminescence, 48 h; percent of positive-control rescue, neutral wells zero; protection from apoptosis, % (concentration not given with the values);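 active = Every replicate reaches about 75%, or at least half do and their mean reaches it too, limit read from the data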;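 also: higher means more ATP so stronger rescue from cytokine killing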
Calb FLC = C. albicans growth modulation with fluconazole; C. albicans CaCi-2 + fluconazole, Alamar Blue growth, 48 h; growth inhibition, % (test concentration not listed); 300,000 compounds, 0.57% hits; AID 1979;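 active = growth inhibition above about 58% in most replicates, limit read from the data, passing the limit was not always enough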;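 also: all wells also contain fluconazole at 8 µg/ml as a sub-toxic cotreatment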
SKKanGAS inh = blocks kanamycin growth of S. pyogenes SKKanGAS strain; AID 1662; inhibition, % at 7.5 µM; 300,000 compounds, 1.3% hits; BacTiter-Glo, 6 h;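 active = mean replicate score, as percent of positive control median, at least 50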;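 also: strain carries kanamycin resistance gene driven by streptokinase promoter and grows in 40 µg/ml kanamycin; loss of luminescence reflects streptokinase promoter inhibition or plain growth inhibition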
Mdm2-MdmX inh = disrupts the human Mdm2-MdmX interaction | inhibition, % at 8 µM | 330,000 compounds, 3% hits | AID 485346 | SaOS-2 split-luciferase Mdm2/MdmX complementation, luminescence | O15151+Q00987;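 active = inhibition of at least 50% at 8 µM in the primary screen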
Target sequence (O15151 whole entry, looked up): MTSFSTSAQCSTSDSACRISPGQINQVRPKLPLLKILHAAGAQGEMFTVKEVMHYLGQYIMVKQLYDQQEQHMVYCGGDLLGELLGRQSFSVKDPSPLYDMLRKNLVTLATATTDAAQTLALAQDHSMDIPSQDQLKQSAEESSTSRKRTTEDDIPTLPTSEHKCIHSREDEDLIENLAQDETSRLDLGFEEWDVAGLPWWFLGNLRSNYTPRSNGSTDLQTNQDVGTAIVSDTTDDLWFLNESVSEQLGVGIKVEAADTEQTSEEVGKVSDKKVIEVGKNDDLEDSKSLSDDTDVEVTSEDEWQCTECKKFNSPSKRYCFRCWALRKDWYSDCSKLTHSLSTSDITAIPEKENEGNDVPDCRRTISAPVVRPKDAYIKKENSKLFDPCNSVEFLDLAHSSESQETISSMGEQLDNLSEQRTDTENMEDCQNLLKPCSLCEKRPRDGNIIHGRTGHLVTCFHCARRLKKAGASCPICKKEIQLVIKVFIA
Target sequence (Q00987 whole entry, looked up): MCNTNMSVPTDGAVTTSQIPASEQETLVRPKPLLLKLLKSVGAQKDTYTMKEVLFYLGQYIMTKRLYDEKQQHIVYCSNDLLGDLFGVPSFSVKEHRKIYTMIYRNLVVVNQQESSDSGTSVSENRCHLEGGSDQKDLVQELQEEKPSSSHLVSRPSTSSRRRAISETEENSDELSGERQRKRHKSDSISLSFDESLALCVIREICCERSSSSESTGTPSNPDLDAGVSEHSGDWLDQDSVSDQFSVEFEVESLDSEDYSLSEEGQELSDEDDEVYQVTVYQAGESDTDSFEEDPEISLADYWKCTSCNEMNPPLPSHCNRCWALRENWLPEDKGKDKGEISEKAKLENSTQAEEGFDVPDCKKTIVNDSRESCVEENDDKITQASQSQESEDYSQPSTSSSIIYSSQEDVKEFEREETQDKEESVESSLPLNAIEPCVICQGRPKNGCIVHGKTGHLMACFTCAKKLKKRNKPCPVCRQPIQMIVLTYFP
Mdm2 MdmX conf = confirmation of human Mdm2/MdmX interaction inhibitors | shares compounds with Mdm2-MdmX inh | Mdm2-MdmX binding, luminescent assay | inhibition, % at 8 µM | 10,000 compounds, 55% hits; in the data active = inhibition above about 40%
FLuc counter = inhibits full-length luciferase, flagging false Mdm2/MdmX hits; shares compounds with Mdm2-MdmX inh; SaOS-2 full-length luciferase counterscreen, luminescence; inhibition, % at 8 µM; 6,200 compounds, 77% hits; AID 504607;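 active = mean inhibition at 8 µM reaching about 37%, which flags the compound as non-specific, limit read from the data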;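 also: p53-null SaOS-2 cells with luciferase driven by a doxycycline-inducible promoter; compound on cells about two nights before reading with doxycycline added after day one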
Large screens that a line does not name were inactive (follow-up assays come after a bar, where shown). Shown are actives, neighbours in structure and some others; about 5.7% of the full set was active somewhere.

CCOC(=O)C(NC(=O)C(Cc1ccc(N(CCCl)CCCl)cc1)NC(C)=O)C(C)C (stereo unspecified)	none
N#CC(C#N)=NNc1ccc(-n2ccc(C(F)(F)F)n2)cc1	Beta apoptosis 101.6, Mdm2-MdmX inh 93.9 | Mdm2 MdmX conf 73.1 | FLuc counter inactive
CC1CCCCC1NC(=O)CNC(=S)N1CC2CC(C1)c1cccc(=O)n1C2 (stereo unspecified)	none
COc1cc2nc(CN3CC=C(c4ccccc4)CC3)[nH]c(=O)c2cc1OC	CSC inhib 89.8, Mdm2-MdmX inh 78.6 | Mdm2 MdmX conf 68.4 | FLuc counter 113.0
O=[N+]([O-])c1cc(F)c(N2CCCCCC2)cc1N1CCNCC1	Mdm2-MdmX inh 52.3 | Mdm2 MdmX conf inactive
C[C@@H]1O[C@@H](O[C@@H]2C=C3CC[C@@H]4C(CC[C@]5(C)[C@@H](c6ccc(=O)oc6)CC[C@]45O)[C@@]3(C)CC2)[C@H](O)[C@H](O)[C@H]1O (stereo partly specified)	CSC inhib 107.5, Mdm2-MdmX inh 86.9 (no result: T cruzi inh, Calb FLC, SKKanGAS inh) | Mdm2 MdmX conf 69.7 | FLuc counter inactive
COC(=O)C1=C(c2ccc(OCc3ccccc3)cc2)C[C@@H]2CC[C@H]1N2C(=O)NC1CCN(Cc2ccccc2)CC1	Beta apoptosis 78, Mdm2-MdmX inh 85 (no result: T cruzi inh, Calb FLC, SKKanGAS inh) | Mdm2 MdmX conf 54 | FLuc counter 62
O=C(O)c1cc[c]([Hg][Cl])cc1	none (no result: T cruzi inh, Calb FLC, SKKanGAS inh)
C[C@@H]1CCC2[C@@H](C)C(=O)O[C@@H]3OC4(C)CCC1[C@@]23OO4 (stereo partly specified)	none (no result: T cruzi inh, Calb FLC, SKKanGAS inh)
COC(=O)C1=C(c2ccc(-c3ccccc3)c(F)c2)C[C@@H]2CC[C@H]1N2C(=O)NC1CCCCC1	Mdm2-MdmX inh 69 (no result: T cruzi inh, Calb FLC, SKKanGAS inh) | Mdm2 MdmX conf 41 | FLuc counter 64
COC(=O)C1=C(c2ccc(C(C)=O)cc2)C[C@@H]2CC[C@H]1N2C(=O)NCc1ccco1	none (no result: T cruzi inh, Calb FLC, SKKanGAS inh)
CC1=CC2/C=C(\C)CCC(O)C(O)/C=C/C(=O)C23C(=O)NC(CC(C)C)C3C1C (stereo unspecified)	T cruzi inh 67.1, Beta apoptosis 106.1, Mdm2-MdmX inh 100.3 | Mdm2 MdmX conf 100.3 | FLuc counter 51.1
COc1ccc(-n2c(C)nc3ccccc3c2=O)c([N+](=O)[O-])c1	none
O=C1CN=C(c2ccc(F)cc2)c2oc3ccccc3c2N1	none
C=C1[C@H]2CC[C@H]3[C@]4(C)C[C@H](O[C@H]5O[C@H](CO)[C@@H](OS(=O)(=O)O)[C@H](OS(=O)(=O)O)[C@H]5OC(=O)CC(C)C)C[C@@H](C(=O)O)[C@H]4CC[C@]3(C2)[C@H]1O	none (no result: T cruzi inh, Calb FLC, SKKanGAS inh)
COC(=O)C1=C(c2ccc(F)cc2OCc2ccccc2)C[C@@H]2CC[C@H]1N2C(=O)NCc1cccc(C(F)(F)F)c1	none (no result: T cruzi inh, Calb FLC, SKKanGAS inh)
Cc1cccc(NC(=O)COC(=O)c2cc(C)n(C3CC3)c2C)c1	none (no result: T cruzi inh, CSC inhib, Calb FLC, SKKanGAS inh)
COC(=O)C1=C(c2ccc(F)cc2OCc2ccccc2)C[C@@H]2CC[C@H]1N2C(=O)NCc1ccc(N(C)C)cc1	none (no result: T cruzi inh, Calb FLC, SKKanGAS inh)
O=c1[nH]c(=O)n(CCc2ccccc2)c(O)c1C=NCCN1CCNCC1	none
CC(NCc1ccc(Cl)c(Cl)c1)C(O)c1ccccc1 (stereo unspecified)	none
Cc1cc(C)cc(N2C(=O)NC(=O)/C(=C\c3cccn3-c3ccc(Cl)cc3)C2=O)c1	Mdm2-MdmX inh 68.6 (no result: CSC inhib) | Mdm2 MdmX conf 56.5 | FLuc counter 78.9
C/C1=C\[C@@H](C)C/C=C/[C@H]2[C@@H]3O[C@]3(C)[C@@H](C)[C@H]3[C@H](Cc4c[nH]c5ccccc45)NC(=O)[C@]32C(=O)/C=C/C(=O)[C@@H]1O	Mdm2-MdmX inh 83 (no result: Beta apoptosis) | Mdm2 MdmX conf 46 | FLuc counter inactive
CC(C)[C@H]1C(=O)O[C@H](C(C)C)C(=O)N(C)[C@@H](C(C)C)C(=O)O[C@H](C(C)C)C(=O)N(C)[C@@H](C(C)C)C(=O)O[C@H](C(C)C)C(=O)N1C	T cruzi inh 55.2, Beta apoptosis 109.0, Calb FLC 87.8, Mdm2-MdmX inh 95.3 | Mdm2 MdmX conf 88.2 | FLuc counter 48.5
Cc1cc(C)n(-c2ccc(NN=C(C#N)C#N)cc2)n1	Mdm2-MdmX inh 62.4 | Mdm2 MdmX conf 58.5 | FLuc counter 57.2
CCCNS(=O)(=O)c1ccc(OCC(=O)N2CCN(Cc3ccc4c(c3)OCO4)CC2)c(C)c1	none
Brc1ccc2c(c1)C(OC1CN3CCC1CC3)c1ccccc1CS2 (stereo unspecified)	Mdm2-MdmX inh 80.2 | Mdm2 MdmX conf 66.8 | FLuc counter inactive
CC(=O)c1cn(CC(=O)NCCc2c[nH]c3ccccc23)c2ccccc12	none
NC(N)=N/N=C/c1cn(-c2ccccc2)nc1-c1cccs1	Beta apoptosis 105, Mdm2-MdmX inh 99 | Mdm2 MdmX conf 94 | FLuc counter 57
CC(=O)OC(C)(C)/C=C/C(=O)C(C)(O)C1[C@H](O)C[C@@]2(C)C3CC=C4C(CC[C@@H](O)C4(C)C)[C@]3(CO)C(=O)C[C@]12C (stereo partly specified)	T cruzi inh 56, Mdm2-MdmX inh 98 (no result: Beta apoptosis) | Mdm2 MdmX conf 98 | FLuc counter inactive
COc1cccc(OC)c1C1=NCC(=O)Nc2c1oc1ccc(Br)cc21	Mdm2-MdmX inh 70 | Mdm2 MdmX conf 68 | FLuc counter 78
COC(=O)C1=C(c2ccccc2OCc2ccccc2)C[C@@H]2CC[C@H]1N2C(=O)NCc1ccc(N(C)C)cc1	Mdm2-MdmX inh 62 (no result: T cruzi inh, Calb FLC, SKKanGAS inh) | Mdm2 MdmX conf inactive
